# Laboratory results as given in ChEMBL document CHEMBL1132632, “Conformational and quantitative structure-activity relationship study of cytotoxic 2-arylidenebenzocycloalkanones” (J Med Chem, 1999).
# Starred links: 1 amine or outer side, 2 acyl side, 3 side chain; linkers in the order of their positions; H or OH if unused. Positions of bridges follow the written chain, without caps; N, C: chain ends. Non-standard residues stand in square brackets, D forms with d. Residues, ends and D or L forms follow the SMILES beside them. Chains are numbered I, II in the order given. Actinocin(1to9) = Cc1c2oc3c(C)ccc(C(=O)[*:2])c3nc-2c(C(=O)[*:1])c(N)c1=O; NMeV = CN[C@H](C(=O)O)C(C)C; Sar = CNCC(=O)O
# Assays:
# [1] = test system: L1210; assay: Average potency against L1210 cells; format: functional, Mus musculus
# [2] = test system: P388; assay: Average potency against P388 cells; format: functional, Mus musculus
# [3] = test system: Tumor Cell line; assay: Tested against human tumor cell lines, mean graph mid point values(MG MID) are determined.; format: functional
# In short: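 Panel of about 55 human tumor cell lines from nine cancer types: leukemia, melanoma, non-small-cell lung, colon, CNS, ovarian, renal, prostate and breast. Compounds were tested from 10⁻⁴ to 10⁻⁸ M, and the 50% growth-inhibitory concentration was found for each line.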
# [4] = test system: CCRF-CEM; assay: Inhibitory activity was tested against CEM cells; format: functional, cell-based; conditions: Homo sapiens
# [5] = test system: P388; assay: Inhibitory activity was tested against P388 cells; format: functional, cell-based; conditions: Mus musculus
# [6] = test system: CCRF-CEM; assay: Average potency against CEM cells; format: functional, Homo sapiens
# [7] = test system: L1210; assay: Inhibitory activity was tested against L1210 cells; format: functional, cell-based; conditions: Mus musculus
# [8] = test system: MOLT-4; assay: Average potency against Molt4/C8cells; format: functional, Homo sapiens
# [9] = test system: MOLT-4; assay: Inhibitory activity was tested against Molt4/C8 cells; format: functional, cell-based; conditions: Homo sapiens
# [10] = test system: Jurkat; assay: (§1) Inhibitory concentration against Human Jurkat T cells; format: functional
# [11] = test system: Jurkat; assay: (§2) IC80 concentrations of the compounds were used in determining the inhibition of RNA synthesis using Jurkat T cells.; format: functional, Homo sapiens
# [12] = test system: Jurkat; assay: as §1; format: functional, cell-based
# [13] = test system: Jurkat; assay: (§3) IC80 concentrations of the compounds were used in determining the inhibition of protein synthesis using Jurkat T cells.; format: functional, Homo sapiens
# [14] = test system: Tumor Cell line; assay: as §2; format: functional, Homo sapiens
# [15] = test system: Tumor Cell line; assay: as §1; format: functional
# In short: (§4)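 Human Jurkat T cells were exposed to compounds for 48 h. Viability was scored by nigrosin dye exclusion in place of trypan blue. IC50 and IC80 were derived from these counts.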
# [16] = test system: Tumor Cell line; assay: as §1; format: functional, cell-based; in short: as §4
# [17] = test system: Tumor Cell line; assay: as §3; format: functional, Homo sapiens
IC50 [4] [µM],IC50 [5] [µM],IC50 [7] [µM],IC50 [9] [µM],IC50 [16] [µM],SMILES,AP [1] [µM],AP [2] [µM],MG MID [3] [µM],AP [6] [µM],AP [8] [µM],IC80 [10] [µM],Inhibition [11] [%],IC50 [12] [µM],Inhibition [13] [%],Inhibition [14] [%],IC80 [15] [µM],Inhibition [17] [%]
32.4,21,43.3,173,–,O=C1/C(=C/c2cccc(Br)c2)Cc2ccccc21,127,42.9,46.7,155,267,–,–,–,–,–,–,–
> 500,10.9,> 500,> 500,–,O=C1/C(=C/c2ccc([N+](=O)[O-])cc2)CCCc2ccccc21,85.2,11.2,89.1,47,66,–,–,–,–,–,–,–
11.4,11.8,25,21.3,–,Cc1ccc(/C=C2\CCCc3ccccc3C2=O)cc1,85.2,11.2,11.2,47,66,23.3,84.2,14.6,46.3,–,–,–
170,29.8,263,228,–,Cc1cccc(/C=C2\CCCCCC2=O)c1,227,34.5,81.3,136,186,–,–,–,–,–,–,–
–,–,–,–,–,"Cc1c2oc3c(C)ccc(C(=O)N[C@@H]4C(=O)N[C@H](C(C)C)C(=O)N5CCC[C@H]5C(=O)N(C)CC(=O)N(C)[C@@H](C(C)C)C(=O)O[C@@H]4C)c3nc-2c(C(=O)N[C@@H]2C(=O)N[C@H](C(C)C)C(=O)N3CCC[C@H]3C(=O)N(C)CC(=O)N(C)[C@@H](C(C)C)C(=O)O[C@@H]2C)c(N)c1=O [DACTINOMYCIN] (I: T[dV]P[Sar][NMeV] / II: T[dV]P[Sar][NMeV]; ester I:1-I:C, II:1-II:C; linker I:N-II:N via Actinocin(1to9))",–,–,–,–,–,0.0072,63.2,0.0045,51.8,–,–,–
0.35,1.6,0.34,0.47,3.5,COc1ccc(/C=C2\CCCc3ccccc3C2=O)cc1,85.2,11.2,0.269,47,66,–,–,–,–,92.3,5.6,19.5
43.5,19.1,83,52.6,–,O=C1CCCCC/C1=C\c1ccc(Cl)cc1,227,34.5,33.1,136,186,–,–,–,–,–,–,–
7.72,15.8,48.8,8.82,–,O=C1/C(=C/c2cccc([N+](=O)[O-])c2)CCCc2ccccc21,85.2,11.2,10.2,47,66,–,–,–,–,–,–,–
–,–,–,–,–,N[C@@H](Cc1ccc(N(CCCl)CCCl)cc1)C(=O)O,–,–,25.7,–,–,3.52,85.1,2.2,30.5,–,–,–
30.1,23.6,162,39.2,–,O=C1CCCCC/C1=C\c1cccc([N+](=O)[O-])c1,227,34.5,30.2,136,186,–,–,–,–,–,–,–
9.44,8.2,52.3,23.8,–,O=C1/C(=C/c2cccc(Cl)c2)CCCc2ccccc21,85.2,11.2,16.6,47,66,–,–,–,–,–,–,–
40.5,25.7,144,88.6,–,O=C1CCCCC/C1=C\c1cccc(Cl)c1,227,34.5,41.7,136,186,–,–,–,–,–,–,–
36.3,25.2,104,39.6,–,O=C1CCCCC/C1=C\c1ccc([N+](=O)[O-])cc1,227,34.5,30.2,136,186,–,–,–,–,–,–,–
15.1,9.5,51.8,33,–,O=C1/C(=C/c2ccc(Cl)cc2)CCCc2ccccc21,85.2,11.2,17,47,66,–,–,–,–,–,–,–
15.8,19.9,54.4,34.6,–,Cc1cccc(/C=C2\CCCc3ccccc3C2=O)c1,85.2,11.2,20,47,66,–,–,–,–,–,–,–
8.79,16.6,158,21.2,–,O=C1/C(=C/c2cccc(Br)c2)CCc2ccccc21,135,20.9,11.8,115,158,–,–,–,–,–,–,–
11.2,10.9,134,28.3,–,O=C1/C(=C/c2cccc(F)c2)CCCc2ccccc21,85.2,11.2,16.2,47,66,–,–,–,–,–,–,–
45.1,18.8,79.1,57.4,–,CN(C)c1ccc(/C=C2\CCCCCC2=O)cc1,227,34.5,85.1,136,186,–,–,–,–,–,–,–
28.9,12.7,106,42.7,–,O=C1/C(=C/c2ccccc2)CCCc2ccccc21,85.2,11.2,18.6,47,66,–,–,–,–,–,–,–
9.5,13.9,56.3,> 100,–,COc1cccc(/C=C2\CCCc3ccccc3C2=O)c1,85.2,11.2,15.9,47,66,–,–,–,–,–,–,–
–,–,–,–,–,C[C@@H]1C[C@@H]([C@H](O)CC2CC(=O)NC(=O)C2)C(=O)[C@@H](C)C1 [CYCLOHEXIMIDE],–,–,–,–,–,1.54,93.3,0.93,71.9,–,–,–
> 500,> 50,> 500,> 500,–,Cc1ccc(/C=C2\CCCCCC2=O)cc1,227,34.5,83.2,136,186,–,–,–,–,–,–,–
